The values that follow come from ChEMBL document CHEMBL5260806, “Hydrogen peroxide activated quinone methide precursors with enhanced DNA cross-linking capability and cytotoxicity towards cancer cells” (Eur J Med Chem, 2017).

As usually defined, the IC50 is the concentration that gives 50% inhibition.

In data set [1] the test system is DNA. The data set is described as follows: Induction of [32P]-labeled 49-mer oligonucleotide duplex DNA 25 (unknown origin) interstrand cross-linking at 2 mM for 48 hrs in presence of 2mM H2O2 by PAGE. The data set is classed as functional.
In data set [2] the test system is DNA. The data set is described as follows: Induction of [32P]-labeled 49-mer oligonucleotide duplex DNA 25 (unknown origin) interstrand cross-linking at 2 mM for 24 hrs without H2O2 by PAGE. The data set is classed as functional.
Data set [3] concerns DNA. Kind of data set: Induction of [32P]-labeled 49-mer oligonucleotide duplex DNA 25 (unknown origin) interstrand cross-linking assessed as increase in cross linking with increase of pH from 2 to 9 at 2 mM for 24 hrs in presence of H2O2 by PAGE analysis. The data set is classed as functional.
The subject of the next data set is CAKI-1. Kind of data set: Anticancer activity against human CAKI-1 cells assessed inhibition of cell growth after 48 hrs by CellTiter-Glo luminescent assay. Format: functional, cell-based. The conditions noted are these: CAKI-1, 48 h. In outline: (§1)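 Renal lines grown in RPMI 1640 with 5% FBS and 2 mM L-glutamine, plated at 5,000–10,000 cells/well in 384-well plates and held 2–3 h at 37 °C, 5% CO2. Compounds were made as 20 mM DMSO stocks, given as ten 2-fold serial dilutions diluted 1:100 into cells, and incubated 48 h. Read-out was CellTiter-Glo luminescence after 10 min at room temperature.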

Data set [4] relates to CLL cell. Kind of data set: Induction of DNA damage in chronic lymphocytic leukemia patient lymphocytes assessed as gamma-H2Ax phosphorylation at Ser139 residue at 10 uM after 24 hrs by FITC-staining based flow cytometry. Format: functional. As to conditions: Homo sapiens. In outline: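 Patient CLL lymphocytes, Ficoll-hypaque isolated, in RPMI with 10% autologous plasma, untreated or exposed to 10 µM for 24 h. Cells washed in PBS, fixed in ice-cold 70% ethanol and held at −20 °C. Then permeabilised, stained with FITC anti-H2AX Ser139 antibody and read by flow cytometry.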
Background: Flow cytometry measures light scatter and fluorescence of single cells or particles in a stream.

Another data set deals with SN12C. Kind of data set: Anticancer activity against human SN12C cells assessed inhibition of cell growth after 48 hrs by CellTiter-Glo luminescent assay. Format: functional, cell-based. Put shortly: (§2)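 Renal lines grown in RPMI 1640 with 5% FBS and 2 mM L-glutamine, seeded into 384-well plates at 5,000–10,000 cells/well, held 2–3 h at 37 °C, 5% CO2. DMSO stocks (20 mM) serially halved ten times and added at 1:100. Cells exposed 48 h at 37 °C; CellTiter-Glo added, 10 min at room temperature, luminescence read.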

The next data set concerns MDA-MB-468. Kind of data set: Anticancer activity against human MDA-MB-468 cells assessed inhibition of cell growth after 48 hrs by CellTiter-Glo luminescent assay. The data set is classed as functional, cell-based. As to conditions: MDA-MB-468, 48 h. In outline:
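Cells grown in RPMI 1640 with 5% fetal bovine serum and 2 mM L-glutamine, seeded at 5,000–10,000 cells/well in 384-well plates, preincubated 2–3 h at 37°C, 5% CO2. DMSO stocks (20 mM) serially diluted 2-fold ten times, then added at 1:100. Exposure 48 h at 37°C. Viability read by CellTiter-Glo luminescence after 10 min at room temperature; IC50 derived.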

The next data set relates to UO-31. Kind of data set: Anticancer activity against human UO-31 cells assessed inhibition of cell growth after 48 hrs by CellTiter-Glo luminescent assay. Format: functional, cell-based. The conditions noted are these: UO-31, 48 h. Put shortly: as §2
(Cellular ATP, detected with luciferase, serves as a proxy for viable cell number.)

Another data set relates to TK-10. Kind of data set: Anticancer activity against human TK-10 cells assessed inhibition of cell growth after 48 hrs by CellTiter-Glo luminescent assay. The data set is classed as functional, cell-based. The conditions noted are these: TK-10, 48 h. Put shortly: as §2
In another data set the test system is ACHN. Kind of data set: Anticancer activity against human ACHN cells assessed inhibition of cell growth after 48 hrs by CellTiter-Glo luminescent assay. Format: functional, cell-based. Put shortly: as §1
For the next data set, the system named is 786-0. Kind of data set: Anticancer activity against human 786-0 cells assessed inhibition of cell growth after 48 hrs by CellTiter-Glo luminescent assay. Format: functional, cell-based. As to conditions: 786-0, 48 h. In outline: as §1
In data set [5] the test system is DNA. The data set is described as follows: Potentiation of H2O2 induced [32P]-labeled 49-mer oligonucleotide duplex DNA 25 (unknown origin) interstrand cross-linking at pH 8 in phosphate buffer solution assessed as rate constant and measured for 24 hrs by PAGE analysis. Format: functional.
The test system of data set [6] is CLL cell. The data set is described as follows: Induction of DNA damage in chronic lymphocytic leukemia patient lymphocytes assessed as apoptosis rate at 10 uM after 24 hrs by annexin/PI staining based flow cytometry. The data set is classed as functional. The conditions noted are these: Homo sapiens.
The nature of data set [7]: Toxicity in healthy human lymphocytes assessed as reduction in cell viability at 10 uM after 24 hrs by Annexin/PI staining based fluorescence assay. The conditions noted are these: lymphocyte. Put shortly:
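Normal donor lymphocytes (n=2) isolated from peripheral blood by Ficoll-hypaque, in RPMI with 10% autologous plasma. Exposed to 10 µM for 24 h; % viable cells by annexin/PI binding.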

Data set [8] is described as follows: Anticancer activity against human CLL cells assessed as reduction in cell viability incubated for 24 hrs by Annexin/PI staining based fluorescence assay. Format: functional. In outline:
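CLL lymphocytes were taken from patients' peripheral blood (n=3) by Ficoll-Hypaque, suspended in 10% autologous plasma in RPMI, and exposed to 1, 5, 10, 20, 50 and 100 µM. Viability was measured by annexin V/propidium iodide binding. IC50 comes from one representative patient.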

The next data set deals with A498. Kind of data set: Anticancer activity against human A498 cells assessed inhibition of cell growth after 48 hrs by CellTiter-Glo luminescent assay. Format: functional, cell-based. The conditions noted are these: A498, 48 h. In outline: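 Human tumour cells kept in RPMI 1640 with 5% FBS and 2 mM L-glutamine, seeded at 5,000–10,000 cells/well and left 2–3 h at 37°C, 5% CO2. Drugs taken from 20 mM DMSO stocks, serially halved ten times in DMSO, then added at 1:100 dilution. Cells exposed for 48 h at 37°C. Viability read by CellTiter-Glo luminescence after 10 min at room temperature.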

Activity calls are given as the source filed them. The calls are words filed in the database; no cut-off is given here.

As for `COc1cc(COC(C)=O)c(B2OC(C)(C)C(C)(C)O2)c(COC(C)=O)c1`, the Activity in the data set with DNA [1] is 26%; in the data set on DNA [2], 0%.

For `COc1c(CBr)c(B2OC(C)(C)C(C)(C)O2)c(CBr)c(OC)c1OC`, the Activity in the data set on DNA [1] and in the data set with DNA [2] was 0% throughout. In addition, the outcome in the data set on DNA [3] was inactive.

Turning to `CC(=O)OCc1cc(O)cc(COC(C)=O)c1B1OC(C)(C)C(C)(C)O1`, the values for the Activity with DNA [1] and in the data set on DNA [2] were 32% and 0%, respectively.

In the case of `CC1(C)OB(c2c(CBr)cc(O)cc2CBr)OC1(C)C`, the 50% inhibitory concentration (IC50) with CAKI-1 came out at 38.3 µM; in the data set with SN12C, 24.4 µM; with MDA-MB-468 it was 11 µM; with UO-31, 19.5 µM; with TK-10, 35.4 µM; in the data set on ACHN, 35.7 µM. Besides, the values for the IC50 (with 786-0; in [8]) were 27.8 µM and 20.8 µM, respectively. Moreover, the outcome in the data set on CLL cell [4] and in the data set on CLL cell [6] was Active. Further, the Activity with DNA [1] is 50%; in the data set with DNA [2], 0%; in [7], “Non-Toxic”. The Ka in the data set with DNA [5] is 0.000201 s⁻¹.

Take `N[C@@H](Cc1ccc(N(CCCl)CCCl)cc1)C(=O)O` [MELPHALAN]: the IC50 in the data set with SN12C came to 71 µM; in the data set on A498, 135 µM; in the data set on UO-31, 42.9 µM; in the data set with TK-10, 54.5 µM; in the data set with ACHN it was 52.1 µM; in the data set with 786-0, 19.2 µM. Also, in [8], the IC50 worked out at 76.9 µM.

With `CC1(C)OB(c2c(CBr)cccc2CBr)OC1(C)C`, the result in the data set with CLL cell [4] and in the data set with CLL cell [6] was Active. In addition, the IC50 in the data set on SN12C was determined as 27 µM; in the data set on MDA-MB-468 it was 12 µM; in the data set on A498 it was 33.3 µM; with UO-31, 25.3 µM; in the data set on TK-10 it was 21.4 µM; with ACHN, 26.9 µM. In addition, the half-inhibitory concentration (IC50) in the data set with 786-0 is 20.3 µM; in [8], 48.3 µM. Moreover, the Activity was 22% with DNA [1], 0% with DNA [2] and “Non-Toxic” in [7]. In addition, the Ka with DNA [5] worked out at 8.8e-05 s⁻¹.

As to `O=C(O)CCCc1ccc(N(CCCl)CCCl)cc1` [CHLORAMBUCIL], the IC50 in the data set on SN12C worked out at 135 µM; in the data set on A498 it was 280 µM; with UO-31 it was 40.7 µM; with ACHN, 133 µM; in the data set with 786-0, 55.5 µM; in [8], 98 µM.

In the case of `CC(=O)OCc1cccc(COC(C)=O)c1B1OC(C)(C)C(C)(C)O1`, the results for the Activity in the data set on DNA [1] and in the data set with DNA [2] were 20% and 0%, respectively.

For `COc1cc(OC)c(CBr)c(B2OC(C)(C)C(C)(C)O2)c1CBr`, in the data set on DNA [1], the Activity stood at 20%.
